≈ marks a conversion by molar mass, not a printed value.
Columns and labels:
[1] = test system: HeLa; test: Cytotoxicity against human HeLa cells assessed as reduction in cell viability after 24 hrs by MTT assay; format: functional, cell-based
Summary of the method: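 HeLa cells seeded at about 5 × 10^4 cells/mL in DMEM with 10% FBS, 2 mM glutamine, gentamicin; 24 h adaptation (37 °C, 5% CO2), then 24 h peptide exposure. MTT 4 h, formazan in DMSO read at 570 nm. 2-fold series 256–0.5 (open) or 512–1 μg/mL (closed), four repetitions; IC50 extrapolated from killing curves. Closed form handled in dim light.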

[2] = test system: Bacillus subtilis; test: Antimicrobial activity against Bacillus subtilis DSM 347 after 22 hrs by resazurin dye based spectrophotometry; format: functional; conditions: DSM 347, 22 h
Summary of the method: (§1)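 2-fold broth microdilution in Mueller–Hinton medium; peptide stocks 1024 μg/mL in 50% ethanol. Exponential-phase cultures diluted to OD550 0.2, then 1:100 (B. subtilis) or 1:1000 (E. coli), giving 5 × 10^5 CFU/mL per well. Incubated 22 h, 37 °C, static; then resazurin (0.2 mg/mL solution) added for 2 h at 37 °C, read visually and spectrophotometrically. Tested in both photoforms.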

[3] = Therapeutic index, ratio of HC50 for human RBC to MIC for Escherichia coli DSM 1103; format: toxicity; conditions: human red blood cells versus Escherichia coli DSM 1103
Summary of the method: (§2)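 Ratio of HC50 (RBC) to HeLa IC50 or to MIC against B. subtilis or E. coli; values measured in mg/mL and recalculated to μM, 2-fold dilution without curve fitting, accuracy within a factor of 2.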

[4] = Hemolytic activity against human RBC assessed as hemolysis after 30 mins by colorimetric method; format: ADME, cell-based, Erythrocyte; conditions: human red blood cells (erythrocytes)
Summary of the method: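 Human erythrocytes washed twice in isotonic 172 mM Tris-HCl, pH 7.6; peptides dissolved in DMSO, diluted in buffer, two independent 10-step 2-fold series from 256 or 192 μg/mL. HC50 extrapolated as 50% hemolysis concentration.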

[5] = Therapeutic index, ratio of HC50 for human RBC to MIC for Bacillus subtilis DSM 347; format: toxicity; conditions: human red blood cells versus Bacillus subtilis DSM 347; summary of the method: as §2
[6] = Selective ratio of HC50 for human RBC to IC50 for human HeLa cells; format: toxicity; conditions: human red blood cells versus HeLa cells; summary of the method: as §2
[7] = test system: Escherichia coli; test: Antimicrobial activity against Escherichia coli DSM 1103 after 22 hrs by resazurin dye based spectrophotometry; format: functional; conditions: DSM 1103, 22 h; summary of the method: as §1
[8] = test system: MCF7; test: Cytotoxicity against human MCF7 cells assessed as reduction in cell viability after 24 hrs by MTT assay; format: functional, cell-based; conditions: MCF7, 24 h
Summary of the method: (§3)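 Cells were grown in DMEM with 10% FBS, 2 mM L-glutamine and 40 μg/mL gentamicin, seeded at about 5 × 10^4 cells/mL, and allowed 24 h adaptation (37 °C, 5% CO2). Peptides were then added for 24 h as 2-fold dilutions (open 256–0.5, closed 512–1 μg/mL), closed form handled under dim light. MTT was given for 4 h, formazan dissolved in DMSO and read at 570 nm. Four repetitions; IC50 extrapolated from viability curves.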

[9] = Cytotoxicity against human MOR cells assessed as reduction in cell viability after 24 hrs by MTT assay; format: functional, cell-based; summary of the method: as §3
[10] = Cytotoxicity against human doxorubicin-resistant MOR cells assessed as reduction in cell viability after 24 hrs by MTT assay; format: functional, cell-based; summary of the method: as §3
[11] = test system: MIA PaCa-2; test: Cytotoxicity against human MIAPaCa2 cells assessed as reduction in cell viability after 24 hrs by MTT assay; format: functional, cell-based; conditions: MIA PaCa-2, 24 h; summary of the method: as §3
[12] = test system: HepG2; test: Cytotoxicity against human HepG2 cells assessed as reduction in cell viability after 24 hrs by MTT assay; format: functional, cell-based; conditions: HepG2, 24 h; summary of the method: as §3

SMILES	IC50 [1] [µM]	MIC [2] [µM]	selectivity ratio [3]	HC50 at 0.5 h [4] [µM]	selectivity ratio [5]	selectivity ratio [6]	MIC [7] [µM]	IC50 [8] [µM]	IC50 [9] [µM]	IC50 [10] [µM]	IC50 [11] [µM]	IC50 [12] [µM]
CC(C)C[C@@H]1NC(=O)[C@H](CCCCN)NC(=O)[C@H](C(C)C)NC(=O)[C@@H]2CCCN2C(=O)[C@@H](Cc2ccccc2)NC(=O)[C@H](CC(C)C)NC(=O)[C@H](CCCCN)NC(=O)[C@H](C(C)C)NC(=O)[C@H](CCCCN)NC(=O)C2=CC3=C4CCCC4=C4C=C(S[C@]4(C)[C@@]3(C)S2)C(=O)[C@H]2CCCN2C(=O)[C@H](CCCCN)NC1=O	82	21 (≈ 32.9 µg/mL)	0.4	65	3.1	0.8	164 (≈ 257 µg/mL)	–	–	–	–	–
Cc1sc2cc1C1=C(CCC1)c1cc(sc1C)C(=O)[C@H]1CCCN1C(=O)[C@H](CCCCN)NC(=O)[C@H](CC(C)C)NC(=O)[C@H](CCCCN)NC(=O)[C@H](C(C)C)NC(=O)[C@@H]1CCCN1C(=O)[C@@H](Cc1ccccc1)NC(=O)[C@H](CC(C)C)NC(=O)[C@H](CCCCN)NC(=O)[C@H](C(C)C)NC(=O)[C@H](CCCCN)NC2=O	41	1 (≈ 1.57 µg/mL)	0.2	4	4	0.1	21 (≈ 32.9 µg/mL)	–	–	–	–	–
CC(C)[C@@H]1NC(=O)C2=CC3=C4CCCC4=C4C=C(S[C@]4(C)[C@@]3(C)S2)C(=O)[C@H]2CCCN2C(=O)[C@H](C(C)C)NC(=O)[C@H](CCCN)NC(=O)[C@H]([C@H](O)C(C)C)NC(=O)[C@@H]2CCCN2C(=O)[C@@H](Cc2ccccc2)NC(=O)[C@H](C(C)C)NC(=O)[C@H](CCCN)NC1=O	150	9 (≈ 11.5 µg/mL)	2	200	21.3	1.3	100 (≈ 128 µg/mL)	150	150	100	150	100
Cc1sc2cc1C1=C(CCC1)c1cc(sc1C)C(=O)[C@H]1CCCN1C(=O)[C@H](C(C)C)NC(=O)[C@H](CCCCN)NC(=O)[C@H](CC(C)C)NC(=O)[C@H](CCCCN)NC(=O)[C@@H]1CCCN1C(=O)[C@@H](Cc1ccccc1)NC(=O)[C@H](CCCCN)NC(=O)[C@H](C(C)C)NC(=O)[C@H](CCCCN)NC(=O)[C@H](CC(C)C)NC2=O	41	2 (≈ 3.13 µg/mL)	2	82	41	2	41 (≈ 64.2 µg/mL)	–	–	–	–	–
Cc1sc2cc1C1=C(CCC1)c1cc(sc1C)C(=O)[C@H]1CCCN1C(=O)[C@H](C(C)C)NC(=O)[C@H](CCCN)NC(=O)[C@H]([C@H](O)C(C)C)NC(=O)[C@@H]1CCCN1C(=O)[C@@H](Cc1ccccc1)NC(=O)[C@H](C(C)C)NC(=O)[C@H](CCCN)NC(=O)[C@H](C(C)C)NC2=O	9	3 (≈ 3.85 µg/mL)	0.4	20	6.7	2.2	50 (≈ 64.1 µg/mL)	6	5	5	6	5
